KCNK3 inh: human KCNK3 channel inhibitors, primary screen, CHO cells, FluxOR thallium flux, B-score. Potassium channel subfamily K member 3 (Homo sapiens), O14649. FluxOR fluorescence; hits give low values. B-score at 10 µM. 340,000 compounds, 0.84% hits. AID 602410, 2012;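 active = B-score under library mean minus 4 SD, starting fluorescence ratio at most library mean plus 5 SD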;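 also: more negative B-score means stronger inhibition of thallium flux through KCNK3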
Cl transport mod: KCC2 cotransporter modulators, thallium flux, primary screen, cell-based, HEK293 KCC2, FluoZin-2 fluorescence, MLSMR; KCC2 cells, thallium flux FluoZin-2 fluorescence; B-score of Tl+ flux slope (higher = more flux/activation; lower = inhibition) at 10 µM; 190,000 compounds, 2.2% hits;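 active = thallium flux slope and its plate-corrected score both differing from the plate sample mean at a set confidence after two filtering rounds, in either direction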;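 also: slope of fluorescence scaled to starting intensity during 10 to 20 s after thallium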
KCNQ1 pot: potentiators or activators of KCNQ1 channel, primary screen, cell-based, thallium flux, high-throughput; Potassium voltage-gated channel subfamily KQT member 1 (Homo sapiens), P51787; B-score at 10 µM; CHO-K1 KCNQ1, thallium flux FluxOR fluorescence; hits give high values; 310,000 compounds, 0.35% hits;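 active = fluorescence ratio B-score, a plate-corrected score, at least three library SD, with initial intensity B-score within 5 SD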
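Assay system: stable KCNQ1 CHO-K1 line; medium: assay buffer, equal DMSO in all wells; timing: 90 min dye loading and 20 min compound exposure, both at room temperature; technique: kinetic FluxOR thallium fluorescence, 10-s 1-Hz baseline, 110-s post-stimulus read; read-out basis: B score of baseline-normalized fluorescence ratio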
hERG rescue: hERG rescue from dofetilide block, primary screen, cell-based, CHO-hERG, FluxOR thallium flux, dofetilide IC70. Voltage-gated inwardly rectifying potassium channel KCNH2 (Homo sapiens), Q12809. dofetilide IC70 present. AID 1511, 2009. activation (rescue from dofetilide block), less the hit threshold, % at 10 µM. 310,000 compounds, 0.51% hits;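 active = activation above the mean of controls blocked by dofetilide plus 5 SD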;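 also: thallium influx through hERG after potassium depolarization seen as dye fluorescence rise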
KCNK9 block: KCNK9 potassium channel inhibitors, primary screen, HEK293 cells, thallium flux; Potassium channel subfamily K member 9 (Homo sapiens), Q9NPC2; FluxOR thallium flux fluorescence; hits give low values; B-score at 10 µM; 310,000 compounds, 1.2% hits; AID 488922, 2010;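 active = ratio B-score over 3 SD below the library mean, with starting fluorescence within 5 SD of its mean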;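 also: negative B-score means less thallium flux so channel inhibition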
KCNQ1 inh: inhibitors of human KCNQ1 channel, primary screen, cell-based, thallium flux, high-throughput; Potassium voltage-gated channel subfamily KQT member 1 (Homo sapiens), P51787; CHO-K1 KCNQ1, FluxOR thallium flux fluorescence; hits give high values; B-score at 10 µM; 310,000 compounds, 1.3% hits;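 active = compounds whose thallium flux B-score, printed positive for inhibition, exceeds three library SD while starting fluorescence stays within three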;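 also: channel opened by potassium depolarization with thallium stimulus after 20 min compound exposure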
KCC2 secondary: KCC2 modulators in sodium-free buffer, confirmation, cell-based, HEK293 KCC2, thallium flux, secondary assay; shares compounds with Cl transport mod; FluoZin2 fluorescence; hits give high values; normalised thallium flux (F/F0 slope) at 10 µM; 3,700 compounds, 15% hits; AID 1713, 2009;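 active = thallium flux slope above the same plate's solvent-only control mean plus 3 SD; inconclusive = the two replicate wells disagree; inactive = no significant difference from solvent-only control wells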
KCC2 bumet counter: thallium flux persisting under bumetanide in KCC2 cells, confirmation, counter-screen for KCC2 modulator project, cell-based, HEK293 KCC2, FluoZin2, secondary assay 3 | shares compounds with Cl transport mod | HEK293-KCC2 + bumetanide/ouabain; hits give high values | normalized thallium flux at 10 µM | 3,700 compounds, 49% hits | AID 1714, 2009;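 active = thallium entry rate above the same plate's blocked-transporter control wells by more than 3 SD; inconclusive = the two repeat wells disagree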;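 also: raw slope of fluorescence over initial fluorescence between 10 and 20 s after thallium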
KCC2 sec2: KCC2 modulators without ouabain present, confirmation, cell-based, HEK293 KCC2, thallium flux, FluoZin2, secondary assay 2; shares compounds with Cl transport mod; thallium flux FluoZin2 fluorescence; actives lie on both sides; F/F0 rise rate, 10–20 s post-thallium; normalized thallium flux at 10 µM; 3,700 compounds, 23% hits; AID 1715, 2009;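 active = thallium flux slope more than 3 SD above or below the plate's solvent-only control mean, mostly below; inconclusive = the two repeat wells disagreed; inactive = no significant shift from solvent-only controls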
HEK counter1: thallium flux modulation in parental HEK cells, confirmation, counter-screen for KCC2 modulator project, cell-based, counterscreen 1 | HEK293 parental cells, thallium flux FluoZin2, ouabain; baseline-ratio fluorescence slope, 10–20 s after thallium | AID 1716, 2009 | 3,700 compounds, 46% hits | shares compounds with Cl transport mod | thallium flux rate (normalised fluorescence) at 10 µM;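 active = thallium flux rate significantly above the same plate's solvent-only control wells, beyond their mean plus 3 SD; inconclusive = the two replicate wells gave conflicting results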
KCC2 retest ouab: KCC2 inhibitors and activators, ouabain retest, confirmation, HEK-KCC2 cells | HEK293-KCC2, thallium flux FluoZin2 fluorescence; bidirectional: low = inhibitor, high = activator | 3,700 compounds, 48% hits | shares compounds with Cl transport mod | raw Tl+ flux slope (below DMSO = inhibition, above = activation) at 10 µM | AID 1717, 2009;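 active = thallium flux slope beyond 3 SD from same-plate DMSO control mean in most replicates, usually higher, sometimes lower; inconclusive = repeat tests gave conflicting results; inactive = no significant difference from controls in most replicates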;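 also: slope of initial-normalized fluorescence between seconds 10 and 20 after thallium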
HEK counter2: native HEK Tl+ uptake effects, second counter-screen – HEK cells, counterscreen 2, counter-screen for KCC2 modulator project, confirmation | shares compounds with Cl transport mod | HEK293 parental, thallium flux FluoZin-2 fluorescence slope | thallium flux slope at 10 µM | 3,700 compounds, 33% hits | AID 1718, 2009;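 active = thallium flux slope above the same plate's solvent-control mean plus 3 SD in both duplicate wells; inconclusive = duplicate wells that disagreed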;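 also: run without ouabain in cells lacking the KCC2 cotransporter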
A number is an active result; 0 = inactive; ? = inconclusive; - = not tested or not shown. The list is not random: actives were taken first. Their share in the collection is about 4.1%.

SMILES	KCNK3 inh	Cl transport mod	KCNQ1 pot	hERG rescue	KCNK9 block	KCNQ1 inh	KCC2 secondary	KCC2 bumet counter	KCC2 sec2	HEK counter1	KCC2 retest ouab	HEK counter2
CC(C)(C)NC(=O)C(=O)NNC(=O)C12CC3CC(CC(C3)C1)C2	0	5.9	0	0	0	0	?	0.045	0.036	0.029	0.038	0.023
COC(=O)c1cc(OC)c(OC)cc1NC(=S)NC(=O)c1ccco1	0	-	0	0	0	0	-	-	-	-	-	-
CCN1C(=O)/C(=C/c2cccs2)SC1=Nc1ccc(OC)cc1	0	0	0	0	0	0	-	-	-	-	-	-
Cc1cc(C)c(S(=O)(=O)Nc2cccc3nsnc23)c(C)c1	0	23	0	0	0	0	0.0178	0.0736	0	0.0408	0.0735	0.0186
O=C(NC(=S)NCc1ccc2c(c1)OCO2)c1ccccc1	0	12	0	0	0	0	0	0.019	0	0.009	?	?
O=C(O)CC/C(=N\NC(=O)CNC(=O)c1cccc(Cl)c1)c1ccccc1	0	0	0	0	0	0	-	-	-	-	-	-
O=C(CSc1nnc(Cc2ccccc2)o1)c1ccccc1	0	-4.4	0	0	0	0	0	?	0.024	0	?	0
O=C(c1cc(COc2ccc(F)cc2Cl)on1)N1CCC(c2ccncc2)CC1	0	-6.27	0	0	0	0	0	0	0	0	0.0143	0
COC(=O)C1=NN(C(=O)c2ccccc2)C(C)(O)C1 (stereo not drawn)	0	-	0	0	0	0	-	-	-	-	-	-
CCCCCCCCCCCCCCCC[n+]1cccc2ccccc21	0	0	-	-	-	-	-	-	-	-	-	-
O=C(CSc1nc2ccccc2[nH]1)Nc1ccccc1F	0	-4.7	0	0	0	0	0	0	0	0	0	0
COc1cccc2sc(NNC(=O)C3=COCCO3)nc12	0	0	0	0	0	0	-	-	-	-	-	-
CCN(CC)c1c([N+](=O)[O-])c(=O)n(CC)c2ccccc12	0	-4.6	0	0	0	0	0	0.0031	0	0.0045	0.017	0.0076
CC1(CCc2ccccc2)NC(=O)N(Cc2nnc(-c3ccccc3Br)o2)C1=O (stereo not drawn)	0	-	0	0	0	0	0	0	0.0242	0	0.0163	0
c1ccc(CSc2nnc(-c3ccccc3)c(-c3ccccc3)n2)cc1	0	-	0	0	0	0	-	-	-	-	-	-
COc1ccc(/C=N\NC(=O)c2ccccc2OC)cc1COc1ccccc1C	0	-	0	0	0	0	-	-	-	-	-	-
Cc1ccc(C(=O)OCC(=O)Nc2cccc(Cl)c2C)c(O)c1	0	0	0	0	0	0	-	-	-	-	-	-
COC(CNC(=O)c1cccc(-n2c(=S)[nH]c3cc(Cl)ccc3c2=O)c1)OC	0	4.4	0	0	0	0	?	0.021	0	0.015	?	0.012
O=C(NCC1CCCO1)c1nc2c(nnn2Cc2ccc(F)cc2)c(=O)[nH]1 (stereo not drawn)	0	0	0	0	0	0	-	-	-	-	-	-
Clc1ccc2nc(N3CCCCC3)[nH]c2c1	0	0	0	0	0	0	-	-	-	-	-	-
CCOc1ccc(-c2ccc(SCC(=O)Nc3nnc(CC)s3)nn2)cc1	0	4	0	0	0	0	0	0.0078	0	0.01	?	0.013
CC(C)c1onc(C(=O)N2CCN(Cc3ccccc3)CC2)c1[N+](=O)[O-]	0	-4.9	0	0	0	0	0	0	0.028	0	0.015	0
Cc1ccc(-c2csc3nc(SCC(N)=O)n(Cc4ccccc4)c(=O)c23)cc1	0	6.7	0	0	0	0	0	0.0214	0	0.028	0.0258	0
COC(=O)c1ccc(C)c(NC(=O)CSc2nc3[nH]c(=O)cc(O)c3s2)c1	0	-	-	-	-	-	-	-	-	-	-	-
CC(=O)Nc1ccc(NC(=O)c2cccc(S(=O)(=O)N(C)C3CCCCC3)c2)cc1	0	-	-	-	-	-	-	-	-	-	-	-
SMILES	KCNK3 inh	Cl transport mod	KCNQ1 pot	hERG rescue	KCNK9 block	KCNQ1 inh	KCC2 secondary	KCC2 bumet counter	KCC2 sec2	HEK counter1	KCC2 retest ouab	HEK counter2
O=C(NC(=S)Nc1ccc(CN2CCOCC2)cc1)c1ccc(-c2ccc(Br)cc2)o1	-	5.31	0	0	0	0	0	0	0	0.0175	?	0
O=c1cc(-c2ccccc2)nc2nc(SCc3ccccc3)[nH]n12	0	-	0	0	0	0	0	0	0	0	0.015	0
COc1ccc(C(=O)NC(=S)NCc2ccccc2)cc1	0	-3	0	0	0	0	0	0.0077	0	0	0	0
CCC(=O)NNC(=O)c1cc(COc2cc(Cl)cc(Cl)c2)on1	0	8.62	0	0	0	0	0	0.0176	0	0.0175	?	0.0141
COc1ccc(CNC(=O)C2COc3ccccc3O2)c(OC)c1 (stereo not drawn)	0	-	0	0	0	0	0	0	0	0	0	0
O=C(OC1CCOC1=O)c1ccc2ccccc2n1 (stereo not drawn)	0	0	0	0	0	0	-	-	-	-	-	-

Compound activity as filed in PubChem.
